ChEMBL document CHEMBL3351900, “Conjugation of a nonspecific antiviral sapogenin with a specific HIV fusion inhibitor: a promising strategy for discovering new antiviral therapeutics” (J Med Chem, 2014)
Square brackets hold non-standard residues; d marks the D form. Peptide text beside a SMILES is read from it. * marks the point of attachment. X1 = C=CCOC(=O)[C@]12CC[C@@H](C(=C)C)[C@@H]1[C@H]1CC[C@@H]3[C@@]4(C)CC[C@H](OC(=O)CCc5cn(CC(=O)*)nn5)C(C)(C)[C@@H]4CC[C@@]3(C)[C@]1(C)CC2; X9 = C=CCOC(=O)[C@]12CC[C@@H](C)[C@H](C)[C@H]1C1=CC[C@@H]3[C@@]4(C)CC[C@H](OC(=O)CCc5cn(CC(=O)*)nn5)C(C)(C)[C@@H]4CC[C@@]3(C)[C@]1(C)CC2; X5 = C=C(C)[C@@H]1CC[C@]2(C(=O)OCc3cn(CC(=O)*)nn3)CC[C@]3(C)[C@H](CC[C@@H]4[C@@]5(C)CC[C@H](OC(C)=O)C(C)(C)[C@@H]5CC[C@]43C)[C@@H]12; X4 = C=C(C)[C@@H]1CC[C@]2(C(=O)OCc3cn(CC(=O)*)nn3)CC[C@]3(C)[C@H](CC[C@@H]4[C@@]5(C)CC[C@H](O)C(C)(C)[C@@H]5CC[C@]43C)[C@@H]12; X7 = C[C@H]1[C@H](C)CC[C@]2(C(=O)OCc3cn(CC(=O)*)nn3)CC[C@]3(C)C(=CC[C@@H]4[C@@]5(C)CC[C@H](O)C(C)(C)[C@@H]5CC[C@]43C)[C@H]12; X6 = CC1(C)CC[C@]2(C(=O)O)CC[C@]3(C)C(=CC[C@@H]4[C@@]5(C)CC[C@H](OC(=O)CCc6cn(CC(=O)*)nn6)C(C)(C)[C@@H]5CC[C@]43C)[C@@H]2C1; βAla = NCCC(=O)O

Tests used:
[1] = test system: Human immunodeficiency virus 1; test: Antiviral activity against HIV1 3B infected in human MT2 cells assessed as inhibition of viral p24 antigen production by ELISA; assay type: functional, organism-based; conditions: Human immunodeficiency virus 1, 3B
Outline: (§1)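 MT-2 cells (1 × 10⁴) infected with 100 TCID₅₀ virus with or without peptides at graded concentrations. Culture supernatants collected on day 4 postinfection; p24 antigen quantified by ELISA. Percent inhibition and EC₅₀ calculated; tested in triplicate, mean ± standard deviation.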

[2] = Cytotoxicity against human MT2 cells after 4 days by XTT assay; assay type: cell-based
Outline: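 MT-2 cells (5 × 10⁵/mL) mixed with equal volumes of graded conjugate concentrations and held at 37 °C for 4 days. XTT (1 mg/mL) with 0.02 μM phenazine methosulfate added for 4 h, then A450 read. CC50 calculated from the dose–response.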

[3] = Selectivity index, ratio of CC50 for human MT2 cells to EC50 for HIV1 3B infected in human MT2 cells; assay type: toxicity, cell-based; conditions: read-out: Ratio CC50/EC50
[4] = test system: Human immunodeficiency virus 1; test: Antiviral activity against HIV1 BaL infected in human […] cells assessed as inhibition of viral replication; assay type: functional, organism-based; conditions: Human immunodeficiency virus 1, BaL; outline: as §1

SMILES	EC50 [1] [nM]	CC50 at 96 h [2] [nM]	selectivity ratio [3]	EC50 [4] [nM]
C=CCOC(=O)[C@]12CC[C@@H](C)[C@H](C)[C@H]1C1=CC[C@@H]3[C@@]4(C)CC[C@H](OC(=O)CCc5cn(CC(=O)NCCCC[C@H](NC(=O)CCNC(=O)[C@H](CC(C)C)NC(=O)[C@H](CC(C)C)NC(=O)[C@H](CCC(=O)O)NC(=O)[C@H](CCC(N)=O)NC(=O)[C@H](CCC(=O)O)NC(=O)[C@H](CC(N)=O)NC(=O)[C@H](CCCCN)NC(=O)[C@H](CCC(=O)O)NC(=O)[C@H](CCC(N)=O)NC(=O)[C@H](CCC(N)=O)NC(=O)[C@H](CC(N)=O)NC(=O)[C@H](CCC(N)=O)NC(=O)[C@H](CO)NC(=O)[C@H](CCC(=O)O)NC(=O)[C@H](CCC(=O)O)NC(=O)[C@@H](NC(=O)[C@H](CC(C)C)NC(=O)[C@H](CO)NC(=O)[C@H](Cc6cnc[nH]6)NC(=O)[C@@H](NC(=O)[C@H](CC(C)C)NC(=O)[C@H](CO)NC(=O)[C@@H](NC(=O)[C@H](Cc6ccc(O)cc6)NC(=O)[C@H](CC(N)=O)NC(=O)[C@H](CC(N)=O)NC(C)=O)[C@@H](C)O)[C@@H](C)CC)[C@@H](C)CC)C(N)=O)nn5)C(C)(C)[C@@H]4CC[C@@]3(C)[C@]1(C)CC2 (Ac-NNYTSLIHSLIEESQNQQEKNEQELL[βAla]K(X9)-NH2)	2.18	7920	3630	2.51
C=CCOC(=O)[C@]12CC[C@@H](C(=C)C)[C@@H]1[C@H]1CC[C@@H]3[C@@]4(C)CC[C@H](OC(=O)CCc5cn(CC(=O)NCCC(=O)N[C@@H](CC(N)=O)C(=O)N[C@@H](CC(N)=O)C(=O)N[C@@H](Cc6ccc(O)cc6)C(=O)N[C@H](C(=O)N[C@@H](CO)C(=O)N[C@@H](CC(C)C)C(=O)N[C@H](C(=O)N[C@@H](Cc6cnc[nH]6)C(=O)N[C@@H](CO)C(=O)N[C@@H](CC(C)C)C(=O)N[C@H](C(=O)N[C@@H](CCC(=O)O)C(=O)N[C@@H](CCC(=O)O)C(=O)N[C@@H](CO)C(=O)N[C@@H](CCC(N)=O)C(=O)N[C@@H](CC(N)=O)C(=O)N[C@@H](CCC(N)=O)C(=O)N[C@@H](CCC(N)=O)C(=O)N[C@@H](CCC(=O)O)C(=O)N[C@@H](CCCCN)C(=O)N[C@@H](CC(N)=O)C(=O)N[C@@H](CCC(=O)O)C(=O)N[C@@H](CCC(N)=O)C(=O)N[C@@H](CCC(=O)O)C(=O)N[C@@H](CC(C)C)C(=O)N[C@@H](CC(C)C)C(N)=O)[C@@H](C)CC)[C@@H](C)CC)[C@@H](C)O)nn5)C(C)(C)[C@@H]4CC[C@@]3(C)[C@]1(C)CC2 ({X1-βAla}-NNYTSLIHSLIEESQNQQEKNEQELL-NH2)	242	> 25000	> 103	519
C=C(C)[C@@H]1CC[C@]2(C(=O)OCc3cn(CC(=O)NCCC(=O)N[C@@H](CC(N)=O)C(=O)N[C@@H](CC(N)=O)C(=O)N[C@@H](Cc4ccc(O)cc4)C(=O)N[C@H](C(=O)N[C@@H](CO)C(=O)N[C@@H](CC(C)C)C(=O)N[C@H](C(=O)N[C@@H](Cc4cnc[nH]4)C(=O)N[C@@H](CO)C(=O)N[C@@H](CC(C)C)C(=O)N[C@H](C(=O)N[C@@H](CCC(=O)O)C(=O)N[C@@H](CCC(=O)O)C(=O)N[C@@H](CO)C(=O)N[C@@H](CCC(N)=O)C(=O)N[C@@H](CC(N)=O)C(=O)N[C@@H](CCC(N)=O)C(=O)N[C@@H](CCC(N)=O)C(=O)N[C@@H](CCC(=O)O)C(=O)N[C@@H](CCCCN)C(=O)N[C@@H](CC(N)=O)C(=O)N[C@@H](CCC(=O)O)C(=O)N[C@@H](CCC(N)=O)C(=O)N[C@@H](CCC(=O)O)C(=O)N[C@@H](CC(C)C)C(=O)N[C@@H](CC(C)C)C(N)=O)[C@@H](C)CC)[C@@H](C)CC)[C@@H](C)O)nn3)CC[C@]3(C)[C@H](CC[C@@H]4[C@@]5(C)CC[C@H](O)C(C)(C)[C@@H]5CC[C@]43C)[C@@H]12 ({X4-βAla}-NNYTSLIHSLIEESQNQQEKNEQELL-NH2)	475	> 25000	> 52	456
C=C(C)[C@@H]1CC[C@]2(C(=O)OCc3cn(CC(=O)NCCC(=O)N[C@@H](CC(N)=O)C(=O)N[C@@H](CC(N)=O)C(=O)N[C@@H](Cc4ccc(O)cc4)C(=O)N[C@H](C(=O)N[C@@H](CO)C(=O)N[C@@H](CC(C)C)C(=O)N[C@H](C(=O)N[C@@H](Cc4cnc[nH]4)C(=O)N[C@@H](CO)C(=O)N[C@@H](CC(C)C)C(=O)N[C@H](C(=O)N[C@@H](CCC(=O)O)C(=O)N[C@@H](CCC(=O)O)C(=O)N[C@@H](CO)C(=O)N[C@@H](CCC(N)=O)C(=O)N[C@@H](CC(N)=O)C(=O)N[C@@H](CCC(N)=O)C(=O)N[C@@H](CCC(N)=O)C(=O)N[C@@H](CCC(=O)O)C(=O)N[C@@H](CCCCN)C(=O)N[C@@H](CC(N)=O)C(=O)N[C@@H](CCC(=O)O)C(=O)N[C@@H](CCC(N)=O)C(=O)N[C@@H](CCC(=O)O)C(=O)N[C@@H](CC(C)C)C(=O)N[C@@H](CC(C)C)C(N)=O)[C@@H](C)CC)[C@@H](C)CC)[C@@H](C)O)nn3)CC[C@]3(C)[C@H](CC[C@@H]4[C@@]5(C)CC[C@H](OC(C)=O)C(C)(C)[C@@H]5CC[C@]43C)[C@@H]12 ({X5-βAla}-NNYTSLIHSLIEESQNQQEKNEQELL-NH2)	501	> 25000	> 52	99
CC[C@H](C)[C@H](NC(=O)[C@H](CC(C)C)NC(=O)[C@H](CO)NC(=O)[C@H](Cc1cnc[nH]1)NC(=O)[C@@H](NC(=O)[C@H](CC(C)C)NC(=O)[C@H](CO)NC(=O)[C@@H](NC(=O)[C@H](Cc1ccc(O)cc1)NC(=O)[C@H](CC(N)=O)NC(=O)[C@H](CC(N)=O)NC(=O)CCNC(=O)Cn1cc(CCC(=O)O[C@H]2CC[C@]3(C)[C@H]4CC=C5[C@@H]6CC(C)(C)CC[C@]6(C(=O)O)CC[C@@]5(C)[C@]4(C)CC[C@H]3C2(C)C)nn1)[C@@H](C)O)[C@@H](C)CC)C(=O)N[C@@H](CCC(=O)O)C(=O)N[C@@H](CCC(=O)O)C(=O)N[C@@H](CO)C(=O)N[C@@H](CCC(N)=O)C(=O)N[C@@H](CC(N)=O)C(=O)N[C@@H](CCC(N)=O)C(=O)N[C@@H](CCC(N)=O)C(=O)N[C@@H](CCC(=O)O)C(=O)N[C@@H](CCCCN)C(=O)N[C@@H](CC(N)=O)C(=O)N[C@@H](CCC(=O)O)C(=O)N[C@@H](CCC(N)=O)C(=O)N[C@@H](CCC(=O)O)C(=O)N[C@@H](CC(C)C)C(=O)N[C@@H](CC(C)C)C(N)=O ({X6-βAla}-NNYTSLIHSLIEESQNQQEKNEQELL-NH2)	94	> 25000	> 266	150
CC[C@H](C)[C@H](NC(=O)[C@H](CC(C)C)NC(=O)[C@H](CO)NC(=O)[C@H](Cc1cnc[nH]1)NC(=O)[C@@H](NC(=O)[C@H](CC(C)C)NC(=O)[C@H](CO)NC(=O)[C@@H](NC(=O)[C@H](Cc1ccc(O)cc1)NC(=O)[C@H](CC(N)=O)NC(=O)[C@H](CC(N)=O)NC(=O)CCNC(=O)Cn1cc(COC(=O)[C@]23CC[C@@H](C)[C@H](C)[C@H]2C2=CC[C@@H]4[C@@]5(C)CC[C@H](O)C(C)(C)[C@@H]5CC[C@@]4(C)[C@]2(C)CC3)nn1)[C@@H](C)O)[C@@H](C)CC)C(=O)N[C@@H](CCC(=O)O)C(=O)N[C@@H](CCC(=O)O)C(=O)N[C@@H](CO)C(=O)N[C@@H](CCC(N)=O)C(=O)N[C@@H](CC(N)=O)C(=O)N[C@@H](CCC(N)=O)C(=O)N[C@@H](CCC(N)=O)C(=O)N[C@@H](CCC(=O)O)C(=O)N[C@@H](CCCCN)C(=O)N[C@@H](CC(N)=O)C(=O)N[C@@H](CCC(=O)O)C(=O)N[C@@H](CCC(N)=O)C(=O)N[C@@H](CCC(=O)O)C(=O)N[C@@H](CC(C)C)C(=O)N[C@@H](CC(C)C)C(N)=O ({X7-βAla}-NNYTSLIHSLIEESQNQQEKNEQELL-NH2)	565	> 25000	> 44	288
